Experimental data collected from several papers.
Each line is one published result; the experiments were not run side by side.
Target: Cyclin-dependent kinase 5 (CDK5, Homo sapiens, UniProt Q00535)

| Structure (SMILES) | observed | technique | tested at | remaining binding |
| --- | --- | --- | --- | --- |
| COc1cnc(Nc2cccc(S(N)(=O)=O)c2)nc1N1CCN(c2ccccc2)CC1 | binding | competition with immobilised ligand | 1 µM | 100% |
| Cc1cnn2ncc(-c3ccnc(N(C)C)n3)c2c1 | binding | – | 1 µM | 100% |
| CNC(=O)Nc1ccc2c(c1)CC[C@@]21OC(=O)N(CC(=O)N(Cc2ccc(F)cc2)[C@@H](C)C(F)(F)F)C1=O | cell-free assay | competition with immobilised ligand | 1 µM | 84% |
| CN(c1nccc(-c2cnn3ncccc23)n1)C1CC1 | binding | – | 1 µM | 100% |
| C[C@@H]1CN(c2cc(-c3n[nH]c4ccc(OC5(C)CC5)cc34)ncn2)C[C@H](C)O1 | cell-free assay | competition with immobilised ligand | 0.1 µM | 100% |
| O=C(c1ccc(Nc2nccc(-c3cc4ccccc4s3)n2)cc1)N1CCC(N2CCCC2)CC1 | binding | competition with immobilised ligand | 1 µM | 92% |
| CN([C@@H]1CCc2c(CC(=O)O)c3ccccc3n2C1)S(=O)(=O)c1ccc(F)cc1 | cell-free assay | competition with immobilised ligand | 1 µM | 100% |
| O=C(Nc1c[nH]nc1C(=O)NC1CCNCC1)c1cc(F)cc(F)c1 | binding | competition with immobilised ligand | 1 µM | 100% |
| C[C@@H](c1ccc(-n2cnc3c(N)ncnc32)cc1)N1CCc2nn(C)c(Cc3ccccc3)c2C1=O | binding | competition with immobilised ligand | 0.1 µM | 39% |
| COc1ncc2cc3ccccc3nc2c1C#N | cell-free assay | competition with immobilised ligand | 5 µM | 100% |
| Cn1cc(Cl)c2c(Oc3c(F)cc(Nc4cc(Cl)nc(N)n4)cc3F)ccnc21 | cell-free assay | competition with immobilised ligand | 0.1 µM | 100% |
| CCN1CCN(Cc2ccc(C(=O)Nc3ccc(C)c(Oc4ccc5c(c4)CC(=O)N5)c3)cc2C(F)(F)F)CC1 | binding | competition with immobilised ligand | 1 µM | 100% |
| O=C(c1ccc(Nc2ncc(Cl)c(-c3ccc(Cl)s3)n2)cc1)N1CCC(N2CCCC2)CC1 | binding | competition with immobilised ligand | 1 µM | 26% |
| CN(CCCC(F)(F)F)c1nccc(-c2cnn3ncccc23)n1 | binding | – | 1 µM | 96% |
| O=C(c1ccc(Nc2ncc(Cl)c(-c3cc4ccccc4s3)n2)cc1)N1CCC(N2CCCC2)CC1 | binding | competition with immobilised ligand | 1 µM | 42% |
| CN(C)c1ncc(F)c(-c2cnn3ncccc23)n1 | binding | – | 1 µM | 82% |
| O=c1nc(-c2ccccn2)sc2ccccc12 | binding | competition with immobilised ligand | 1 µM | 85% |
| C=CC(=O)N1CCC(C(=O)NCC(=O)N2CCN(c3nc(-c4cnc(N)nc4C(F)F)nc(N4CCOCC4)n3)CC2)CC1 | binding | competition with immobilised ligand | 1 µM | 100% |
| CN(C)c1nccc(-c2cnn3ncccc23)n1 | binding | – | 1 µM | 100% |
| CNCc1ccccc1-c1csc([C@H](C)Nc2nc(C)nc3cc(OC)c(OC)cc23)c1 | cell-free assay | competition with immobilised ligand | 1 µM | 98% |
| C[C@H]1CCN(c2nccc(-c3cnn4ncccc34)n2)C1 | binding | – | 1 µM | 97% |
| C[C@@H]1CN(c2cc(-c3nn(C)c4ccc(OC5(C)CC5)cc34)ncn2)C[C@H](C)O1 | cell-free assay | competition with immobilised ligand | 1 µM | 100% |
